Assay results published in the M2OR odorant receptor database.

Assays:
Conditions in all cases: stereoisomer not certain
[1] = target: T1, UniProt L7N210
T1 sequence (whole entry): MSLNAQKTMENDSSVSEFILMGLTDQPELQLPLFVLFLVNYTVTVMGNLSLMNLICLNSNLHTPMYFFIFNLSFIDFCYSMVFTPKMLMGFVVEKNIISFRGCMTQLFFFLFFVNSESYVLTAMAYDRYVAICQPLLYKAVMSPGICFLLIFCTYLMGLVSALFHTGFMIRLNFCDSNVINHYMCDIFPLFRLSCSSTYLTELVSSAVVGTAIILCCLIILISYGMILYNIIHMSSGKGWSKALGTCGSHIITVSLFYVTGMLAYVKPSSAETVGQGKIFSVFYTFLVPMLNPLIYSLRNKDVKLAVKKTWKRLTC
Summary of the method: (§1)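 Assay methods differ from source to source, frequently being transient luciferase assays in mammalian cell lines. For each receptor–molecule pair, the label responsive (active) applies when the original authors judged the measured signal statistically different from baseline, and non-responsive (inactive) applies otherwise.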

[2] = target: T2, UniProt Q3KPB0
T2 sequence (whole entry): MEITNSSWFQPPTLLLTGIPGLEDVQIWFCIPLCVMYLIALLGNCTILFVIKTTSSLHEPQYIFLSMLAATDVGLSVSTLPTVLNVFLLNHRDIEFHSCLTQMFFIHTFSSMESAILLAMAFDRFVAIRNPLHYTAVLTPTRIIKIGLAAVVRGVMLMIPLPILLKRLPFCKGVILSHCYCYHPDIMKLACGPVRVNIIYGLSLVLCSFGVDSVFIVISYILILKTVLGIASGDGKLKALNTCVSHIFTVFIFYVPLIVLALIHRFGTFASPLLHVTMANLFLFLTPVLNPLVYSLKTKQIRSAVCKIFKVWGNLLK
Summary of the method: as §1

[3] = target: T3, UniProt Q3U0P3
T3 sequence (whole entry): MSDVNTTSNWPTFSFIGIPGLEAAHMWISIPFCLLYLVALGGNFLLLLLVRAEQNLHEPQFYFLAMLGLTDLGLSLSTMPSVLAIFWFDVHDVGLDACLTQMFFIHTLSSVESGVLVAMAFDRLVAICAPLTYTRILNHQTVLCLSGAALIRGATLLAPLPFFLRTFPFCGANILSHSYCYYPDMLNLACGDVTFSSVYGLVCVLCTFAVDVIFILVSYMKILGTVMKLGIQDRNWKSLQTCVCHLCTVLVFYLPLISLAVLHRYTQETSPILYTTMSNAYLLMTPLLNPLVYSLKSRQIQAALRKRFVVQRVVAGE
Summary of the method: as §1

[4] = target: T4, UniProt Q7TQU8
T4 sequence (whole entry): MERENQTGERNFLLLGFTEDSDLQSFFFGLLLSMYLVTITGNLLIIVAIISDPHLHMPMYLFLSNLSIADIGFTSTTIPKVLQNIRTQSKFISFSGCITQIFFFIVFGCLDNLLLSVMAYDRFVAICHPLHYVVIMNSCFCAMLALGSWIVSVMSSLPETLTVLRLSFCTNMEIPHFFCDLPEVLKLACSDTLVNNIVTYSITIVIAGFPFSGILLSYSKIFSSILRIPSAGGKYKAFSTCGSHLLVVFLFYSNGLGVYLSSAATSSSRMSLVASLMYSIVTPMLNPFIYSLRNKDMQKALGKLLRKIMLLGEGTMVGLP
Summary of the method: as §1

[5] = target: T5, UniProt Q7TR79
T5 sequence (whole entry): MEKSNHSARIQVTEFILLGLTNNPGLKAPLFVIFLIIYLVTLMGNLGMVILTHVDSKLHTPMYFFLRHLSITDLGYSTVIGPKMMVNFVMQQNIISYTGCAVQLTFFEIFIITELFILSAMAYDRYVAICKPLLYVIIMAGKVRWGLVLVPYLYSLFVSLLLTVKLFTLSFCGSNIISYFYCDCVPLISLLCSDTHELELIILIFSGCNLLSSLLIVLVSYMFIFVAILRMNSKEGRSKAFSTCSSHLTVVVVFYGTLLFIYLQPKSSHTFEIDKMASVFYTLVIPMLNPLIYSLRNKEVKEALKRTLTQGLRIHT
Summary of the method: as §1

[6] = target: T6, UniProt Q7TRX0
T6 sequence (whole entry): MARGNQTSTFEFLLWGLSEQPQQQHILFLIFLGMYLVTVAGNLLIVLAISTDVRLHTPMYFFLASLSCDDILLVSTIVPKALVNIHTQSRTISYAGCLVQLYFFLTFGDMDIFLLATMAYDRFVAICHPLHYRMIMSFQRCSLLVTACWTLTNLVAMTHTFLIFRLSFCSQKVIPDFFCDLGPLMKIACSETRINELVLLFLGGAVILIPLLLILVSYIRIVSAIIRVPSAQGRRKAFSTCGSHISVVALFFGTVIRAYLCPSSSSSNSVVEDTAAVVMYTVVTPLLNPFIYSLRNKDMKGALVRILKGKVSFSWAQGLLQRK
Summary of the method: as §1

[7] = target: T7, UniProt Q8VF43
T7 sequence (whole entry): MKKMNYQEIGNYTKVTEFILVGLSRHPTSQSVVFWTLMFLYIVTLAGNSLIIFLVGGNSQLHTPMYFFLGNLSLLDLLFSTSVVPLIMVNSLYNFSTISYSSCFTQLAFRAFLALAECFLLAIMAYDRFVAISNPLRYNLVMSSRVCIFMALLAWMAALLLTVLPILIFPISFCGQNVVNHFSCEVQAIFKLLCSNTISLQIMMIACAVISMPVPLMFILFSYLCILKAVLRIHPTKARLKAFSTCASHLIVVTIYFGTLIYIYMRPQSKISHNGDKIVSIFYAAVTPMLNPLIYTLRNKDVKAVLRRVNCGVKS
Summary of the method: as §1

SMILES | odorant receptor agonist call [1] | odorant receptor agonist call [2] | odorant receptor agonist call [3] | odorant receptor agonist call [4] | odorant receptor agonist call [5] | odorant receptor agonist call [6] | odorant receptor agonist call [7]
CCCCC(Br)C(=O)O (stereo not given) | active | inactive | inactive | inactive | inactive | inactive | inactive
O=Cc1ccccc1 | inactive | inactive | inactive | inactive | inactive | inactive | inactive
C=C(C)C1CC=C(C=O)CC1 (stereo not given) | active | inactive | inactive | inactive | inactive | inactive | inactive
CC(C=O)Cc1ccc2c(c1)OCO2 (stereo not given) | active | inactive | inactive | inactive | inactive | inactive | inactive
CSSC | inactive | inactive | inactive | inactive | inactive | inactive | inactive
